The text below walks through data of ChEMBL document CHEMBL1122782, “Bulky amine analogues of ketoprofen: potent antiinflammatory agents” (J Med Chem, 1984).

Structures are written as SMILES.

The subject of assay [1] is Rattus norvegicus. As to the kind of experiment: Ulcerogenicity was measured in intestine during the 3 week adjuvant arthritis test.(animals with ulcers/animals in test) at 0.0014 mM/kg (0.50 mg). The format is functional. The procedure, abridged:
(§1)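 Male Sprague-Dawley rats (200–230 g) were injected in the plantar tissue of one hind paw with 0.1 mL of 0.6% M. butyricum suspension in heavy mineral oil. Daily oral gavage began on the day of adjuvant injection and ran for the 21 days, with drug suspended in 1% gum tragacanth or a corn oil-water emulsion. At the end the rats were sacrificed and the small intestine and stomach were examined for ulcers. Results are given as animals with ulcers/animals tested.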

Assay [2] deals with Rattus norvegicus. In words: Ulcerogenicity was measured in intestine during the 3 week adjuvant arthritis test.(animals with ulcers/animals in test) at 0.008 mM/kg (2.86 mg). The assay is classed as functional. The procedure, abridged:
as §1

For assay [3], the system named is Rattus norvegicus. In words: Antiinflammatory efficacy is measured by the percent inhibition of paw volume during the 3 week adjuvant arthritis test at 0.0014 mM/kg (0.50 mg). The assay is classed as functional. The method in brief:
(§2)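 Male Sprague-Dawley rats (200–230 g) were used in groups of eight. Each received 0.1 mL of 0.6% M. butyricum in heavy mineral oil into the plantar tissue of one hind paw. Daily oral gavage in 1% gum tragacanth or corn oil-water emulsion began on the injection day and ran 21 days. Total hind paw volume was measured by mercury displacement, and inhibition was taken versus vehicle-treated adjuvant controls.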

Assay [4] concerns Rattus norvegicus. As to the kind of experiment: Potency relative to phenylbutazone at 0.0014 mM/kg. The format is functional.
In assay [5] the test system is Rattus norvegicus. As to the kind of experiment: Antiinflammatory efficacy is measured by the weight gain in rats during the 3 week adjuvant arthritis test at 0.0014 mM/kg (0.50 mg). The format is functional. The method in brief: (§3)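 Rats were adjuvant-injected (M. butyricum in mineral oil, one hind paw) or given a mineral-oil placebo. They were dosed by gavage daily for 21 days from the injection day, with vehicle only for both control groups, then weighed at the end. Weight gain % = (treated − adjuvant control)/(negative control − adjuvant control) × 100.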

The test system of assay [6] is Rattus norvegicus. In words: Antiinflammatory efficacy is measured by the weight gain in rats during the 3 week adjuvant arthritis test at 0.008 mM/kg (2.86 mg). The assay is classed as functional. The method in brief:
as §3

Assay [7] concerns Rattus norvegicus. In words: Antiinflammatory efficacy is measured by the weight gain in rats during the 3 week adjuvant arthritis test at 0.011 mM/kg (3.94 mg). The format is functional. The procedure, abridged: as §3
The species named for assay [8] is Rattus norvegicus. As to the kind of experiment: Compound was evaluated for highest non-ulcerogenic dose (less than 50% ulcer incidence). The assay is classed as functional. To be noted: read-out: ED50. The procedure, abridged:
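Taken from the 21-day adjuvant arthritis test in male Sprague-Dawley rats dosed orally each day from the day of adjuvant injection. Small intestines and stomachs were examined for ulceration at the end. The value is the highest dose giving less than 50% ulcer incidence.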

Assay [9] has as its system Rattus norvegicus. In words: Ulcerogenicity was measured in stomach during the 3 week adjuvant arthritis test.(animals with ulcers/animals in test) at 0.008 mM/kg (2.86 mg). The assay is classed as functional. The procedure, abridged:
as §1

Assay [10] deals with Rattus norvegicus. As to the kind of experiment: Ulcerogenicity was measured in stomach during the 3 week adjuvant arthritis test.(animals with ulcers/animals in test) at 0.0014 mM/kg (0.50 mg). The format is functional. The procedure, abridged: as §1
Assay [11] deals with Rattus norvegicus. As to the kind of experiment: Antiinflammatory efficacy is measured by the percent inhibition of paw volume during the 3 week adjuvant arthritis test at 0.02 mM/kg (8.80 mg). The format is functional. The procedure, abridged: as §2
In assay [12] the test system is Rattus norvegicus. As to the kind of experiment: Antiinflammatory efficacy is measured by the weight gain in rats during the 3 week adjuvant arthritis test at 0.08 mM/kg (35.2 mg). The assay is classed as functional. The method in brief:
as §3

The test system of assay [13] is Rattus norvegicus. In words: Ulcerogenicity was measured in stomach during the 3 week adjuvant arthritis test, no of animals with ulcers out of 4 animals tested at 0.08 mM/kg (35.2 mg) was reported. The assay is classed as functional. The procedure, abridged: as §1
Assay [14] relates to Rattus norvegicus. As to the kind of experiment: Antiinflammatory efficacy is measured by the weight gain in rats during the 3 week adjuvant arthritis test at 0.005 mM/kg (2.20 mg). The format is functional. The procedure, abridged:
as §3

Assay [15] has as its system Rattus norvegicus. As to the kind of experiment: Ulcerogenicity was measured in stomach during the 3 week adjuvant arthritis test, no of animals with ulcers out of 4 animals tested at 0.16 mM/kg (70.4 mg) was reported. The assay is classed as functional. The method in brief: as §1
In assay [16] the test system is Rattus norvegicus. As to the kind of experiment: Ulcerogenicity was measured in intestine during the 3 week adjuvant arthritis test, no of animals with ulcers out of animals tested at 0.32 mM/kg (141 mg) was reported; toxic. The format is functional, organism-based. The procedure, abridged: as §1
The subject of assay [17] is Rattus norvegicus. In words: Antiinflammatory efficacy is measured by the percent inhibition of paw volume during the 3 week adjuvant arthritis test at 0.08 mM/kg (35.2 mg). The assay is classed as functional. The method in brief:
as §2

In assay [18] the test system is Rattus norvegicus. As to the kind of experiment: The percent inhibition was calculated from the average differences in hind paw volume between the adjuvant injected controls and the adjuvant-injected medicated rats at 0.08 mmol/kg; 80-89. The format is functional.
The subject of assay [19] is Rattus norvegicus. As to the kind of experiment: Antiinflammatory efficacy is measured by the weight gain in rats during the 3 week adjuvant arthritis test at 0.16 mM/kg (70.4 mg). The assay is classed as functional. The method in brief:
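Male Sprague-Dawley rats (200–230 g), eight per group, received 0.1 mL of 0.6% M. butyricum in heavy mineral oil (negative controls: mineral oil) into one hind-paw plantar tissue. Daily gavage in 1% gum tragacanth or corn oil-water emulsion began on the injection day, for 21 days. Weight gain is expressed as (treated − adjuvant control)/(negative control − adjuvant control) × 100.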

In assay [20] the test system is Rattus norvegicus. In words: Ulcerogenicity was measured in intestine during the 3 week adjuvant arthritis test, no of animals with ulcers out of 4 animals tested at 0.08 mM/kg (35.2 mg) was reported. The format is functional. The procedure, abridged: (§4)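 In the 21-day adjuvant arthritis model, male Sprague-Dawley rats (200–230 g) received an M. butyricum mineral-oil suspension into one hind paw. They were dosed daily by gavage from the day of injection. At the end of the study the rats were killed, and the small intestines were examined for ulcers. Results are given as the number of ulcerated animals over the number tested.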

Assay [21] has as its system Rattus norvegicus. In words: Antiinflammatory efficacy is measured by the percent inhibition of paw volume during the 3 week adjuvant arthritis test at 0.005 mM/kg (2.20 mg). The format is functional. The procedure, abridged:
as §2

Assay [22] relates to Rattus norvegicus. In words: Antiinflammatory efficacy is measured by the weight gain in rats during the 3 week adjuvant arthritis test at 0.02 mM/kg (8.80 mg). The format is functional. The procedure, abridged:
as §3

Assay [23] relates to Rattus norvegicus. As to the kind of experiment: Ulcerogenicity was measured in intestine during the 3 week adjuvant arthritis test, no of animals with ulcers out of 4 animals tested at 0.16 mM/kg (70.4 mg) was reported. The format is functional. The procedure, abridged: as §4
Assay [24] has as its system Rattus norvegicus. In words: The mean increase in paw volume was compared between drug treated groups and placebo to calculate the percent inhibition in rats at 0.02 mmol/kg by carrageenan Edema Assay; 40-49. The format is functional.
Assay [25] concerns Rattus norvegicus. As to the kind of experiment: The percent inhibition was calculated from the average differences in hind paw volume between the adjuvant injected controls and the adjuvant-injected medicated rats at 0.08 mmol/kg; 90-99. The format is functional.
Assay [26] deals with Rattus norvegicus. As to the kind of experiment: Ulcerogenicity was measured in stomach during the 3 week adjuvant arthritis test, no of animals with ulcers out of 3 animals tested at 0.32 mM/kg (130 mg) was reported. The format is functional. The procedure, abridged:
as §1

Assay [27] deals with Rattus norvegicus. In words: Antiinflammatory efficacy is measured by the percent inhibition of paw volume during the 3 week adjuvant arthritis test at 0.005 mM/kg (2.03 mg). The format is functional. The procedure, abridged:
as §2

The subject of assay [28] is Rattus norvegicus. In words: Ulcerogenicity was measured in intestine during the 3 week adjuvant arthritis test, no of animals with ulcers out of 8 animals tested at 0.08 mM/kg (32.4 mg) was reported. The assay is classed as functional. The method in brief:
as §4

Assay [29] has as its system Rattus norvegicus. As to the kind of experiment: Potency relative to phenylbutazone at 0.02 […]. The format is functional.
Assay [30] concerns Rattus norvegicus. As to the kind of experiment: Antiinflammatory efficacy is measured by the percent inhibition of paw volume during the 3 week adjuvant arthritis test at 0.02 mM/kg (8.11 mg). The format is functional. The procedure, abridged:
as §2

Assay [31] has as its system Rattus norvegicus. In words: Antiinflammatory efficacy is measured by the weight gain in rats during the 3 week adjuvant arthritis test at 0.08 mM/kg (32.24 mg). The assay is classed as functional. The method in brief:
as §3

Assay [32] concerns Rattus norvegicus. As to the kind of experiment: The mean increase in paw volume was compared between drug treated groups and placebo to calculate the percent inhibition in rats at 0.02 mmol/kg by carrageenan Edema Assay; 50-59. The format is functional.
The subject of assay [33] is Rattus norvegicus. In words: Ulcerogenicity was measured in stomach during the 3 week adjuvant arthritis test, no of animals with ulcers out of 8 animals tested at 0.08 mM/kg (32.4 mg) was reported. The assay is classed as functional. The procedure, abridged:
as §1

Assay [34] deals with Rattus norvegicus. As to the kind of experiment: Antiinflammatory efficacy is measured by the percent inhibition of paw volume during the 3 week adjuvant arthritis test at 0.08 mM/kg (32.24 mg). The format is functional. The method in brief:
as §2

In assay [35] the test system is Rattus norvegicus. As to the kind of experiment: Antiinflammatory efficacy is measured by the weight gain in rats during the 3 week adjuvant arthritis test at 0.005 mM/kg (2.03 mg). The format is functional. The method in brief:
as §3

In assay [36] the test system is Rattus norvegicus. As to the kind of experiment: Ulcerogenicity was measured in intestine during the 3 week adjuvant arthritis test, no of animals with ulcers out of 3 animals tested at 0.32 mM/kg (130 mg) was reported. The format is functional. The method in brief:
as §4

Assay [37] has as its system Rattus norvegicus. In words: Antiinflammatory efficacy is measured by the weight gain in rats during the 3 week adjuvant arthritis test at 0.02 mM/kg (8.11 mg). The format is functional. The procedure, abridged:
as §3

A word on the Inhibition: it is the drop in the measured response relative to a control, in per cent. As to `COc1ccc2c(c1)c(CC(=O)O)c(C)n2C(=O)c1ccc(Cl)cc1` [INDOMETHACIN], the Ulcerogenic index in [1] is listed as 3; in assay [2], 17; in assay [9], 5; in assay [10] it was 6. Further, in assay [3], the Inhibition is reported as 63%. In addition, the Potency in assay [4] is listed as 20%. For the same molecule, the Weight gain in assay [5] is recorded as 14%; in [6] it was 48%; in [7] it was 38%. Also, the highest non-ulcerogenic dose in assay [8] turned out to be 0.4 µmol/kg.

The inhibition in vivo is the share of the control response that was lost under treatment. `CC(CN1CCCCC1CC1CCCCC1)c1cccc(C(O)c2ccc(Cl)cc2)c1` (centres undefined): the Inhibition in assay [11] amounted to 70%; in [17] it was 88%; in assay [21], 64%. In addition, the Weight gain is on record as 87% in [12], 40% in assay [14], 84% in assay [19] and 69% in [22]. Besides, the Ulcerogenic index in assay [13] is 0; in [15] it was 0; in [16], “Toxic”; in assay [20], 1; in [23] it was 3. Moreover, the inhibition in vivo at 80 µmol/kg in assay [18] is 80%. Besides, the highest non-ulcerogenic dose in assay [8] amounted to 1 µmol/kg. In addition, the inhibition in vivo at 20 µmol/kg in assay [24] is 40%.

As for `CC(CN1CCCCC1CC1CCCCC1)c1cccc(C(O)c2ccccc2)c1` (centres undefined), the inhibition in vivo at 80 µmol/kg in assay [25] is 90%. Besides, the Ulcerogenic index in assay [26] is 1; in assay [28], 1; in assay [33], 1; in assay [36], 3. Besides, the results for the Inhibition in assay [27], in assay [30] and in assay [34] were 37%, 82% and 110%, respectively. This molecule yielded a Relative potency in [29] of 8.6%. Also, the Weight gain is 67% in assay [31], 13% in assay [35] and 36% in assay [37]. In addition, the inhibition in vivo at 20 µmol/kg in assay [32] was 30%. In addition, the highest non-ulcerogenic dose in assay [8] came out at 8 µmol/kg.
